Reference: ChEMBL document CHEMBL4406805, “Development of Inhibitors against Mycobacterium abscessus tRNA (m1G37) Methyltransferase (TrmD) Using Fragment-Based Approaches” (J Med Chem, 2019)
pKd: −log10 of the molar value. Values after ≈ are worked out from the molar mass of the structure shown. Active and inactive are the calls of the source. No cut-off for these calls is given here.

Tests used:
[1] = tested on: Mycobacteroides abscessus; assay: Binding affinity to Mycobacterium abscessus N-terminal His-tagged 3C protease linked full length tRNA (m1-G37) methyltransferase expressed in Escherichia coli BL21(DE3) assessed as change in melting temperature at 100 uM by SYPRO Orange dye based DSF assay
Outline: (§1)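 DSF with 10 μM Mab TrmD (His-tag cleaved) in 50 mM HEPES pH 7.5, 500 mM NaCl, 5x SYPRO Orange. Final DMSO was 5%, either as ligand stock or as DMSO alone. Samples were ramped from 25 to 95 °C in 0.5 °C steps of 30 s. ΔTm was taken relative to the DMSO control.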

[2] = Binding affinity to Mycobacterium abscessus N-terminal His-tagged 3C protease linked full length tRNA (m1-G37) methyltransferase expressed in Escherichia coli BL21(DE3) by isothermal titration calorimetry; set-up: species or system Mycobacteroides abscessus
Outline: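 ITC at 25 °C. TrmD (33 or 100 μM in cell) was dialysed overnight at 4 °C into 50 mM HEPES pH 7.5, 500 mM NaCl, 5% glycerol, with final DMSO 2–10%. Ligand:protein was 10–20:1. A 0.2 μL injection was discarded, followed by 19×2 or 39×1 μL injections at 60–150 s spacing. No-protein blanks were subtracted. Data were fitted to a one-site model (N fixed at 1 for weak binders). Mostly n = 1 with fit error; SD when n > 1.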

[3] = Antimycobacterial activity against Mycobacterium abscessus subsp. abscessus ATCC 19977 by CLSI M07-A9 protocol based method; format: functional; settings: Mycobacteroides abscessus
[4] = tested on: Mycobacterium tuberculosis; assay: Antimycobacterial activity against Mycobacterium tuberculosis H37Rv incubated for 2 weeks in presence of GAST-Fe medium; format: functional; settings: 336 h
[5] = tested on: Mycobacterium tuberculosis; assay: Antimycobacterial activity against Mycobacterium tuberculosis H37Rv incubated for 2 weeks in presence of 7H9/ADC medium; format: functional; settings: 336 h
[6] = tested on: Mycobacterium tuberculosis; assay: Antimycobacterial activity against Mycobacterium tuberculosis H37Rv incubated for 2 weeks in presence of 7H9/glucose medium; format: functional; settings: 336 h
[7] = tested on: Mycobacteroides abscessus; assay: Binding affinity to Mycobacterium abscessus N-terminal His-tagged 3C protease linked full length tRNA (m1-G37) methyltransferase expressed in Escherichia coli BL21(DE3) assessed as change in melting temperature at 5 mM by SYPRO Orange dye based DSF assay; outline: as §1
[8] = tested on: Mycobacterium tuberculosis; assay: Antimycobacterial activity against Mycobacterium tuberculosis H37Rv incubated for 2 weeks in presence of 7H9/DPPC medium; format: functional; settings: 336 h
[9] = tested on: Mycobacteroides abscessus; assay: Binding affinity to Mycobacterium abscessus N-terminal His-tagged 3C protease linked full length tRNA (m1-G37) methyltransferase expressed in Escherichia coli BL21(DE3) after 15 mins by mass Spectrometry
Outline: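 Native nanoESI-MS. His-tag was removed with 3C protease before IMAC and gel filtration. TrmD was exchanged into 200 mM ammonium acetate pH 7.0. Protein (20 μM in titration) was equilibrated at room temperature for at least 15 min alone or with ligand (12.5–100 μM; 100 μM for screening) in 5% DMSO. Read-out was ligand occupancy (singly or doubly bound) of the 13+ and 14+ charge states.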

[10] = tested on: Mycobacteroides abscessus; assay: Binding affinity to Mycobacterium abscessus N-terminal His-tagged 3C protease linked full length tRNA (m1-G37) methyltransferase expressed in Escherichia coli BL21(DE3) by reverse isothermal titration calorimetry
Outline: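 Reverse ITC at 25 °C. 420 μM TrmD was injected into 35 μM ligand in the cell. Buffer was 50 mM HEPES pH 7.5, 500 mM NaCl, 5% glycerol with DMSO; blank titrations were subtracted. Data were fitted to a one-site binding model, otherwise as for forward titrations.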

SMILES	ΔTm [1] [°C]	pKd [2]	other results
N#Cc1c(N)n[nH]c1-c1ccc2ccn(Cc3ccc(CN4CCCC4)cn3)c2c1	12	4.04	MIC [3]: 50 µM (≈ 19.9 µg/mL)
N#Cc1c(N)n[nH]c1-c1ccc2ccn(Cc3ccc(CN4CCCCC4)cc3)c2c1	12.6	–	MIC [3]: 50 µM (≈ 20.5 µg/mL); MIC [4]: 50 µM; MIC [5]: 100 µM; MIC [6]: 25 µM
CCOC(=O)c1cnn(CC#Cc2cc(COC(=O)c3cn[nH]c3)cc(OC)c2)c1	9.6	5.34	–
CN1CCCCC1Cn1ccc2ccc(-c3[nH]nc(N)c3C#N)cc21 (racemic)	8.8	6.23	–
O=C(OCc1ccc([N+](=O)[O-])cc1)c1cn[nH]c1	0.4	–	–
O=C(OCc1cccc(OCc2ccccn2)c1)c1cn[nH]c1	2.5	–	–
COC(=O)COc1cccc(COC(=O)c2cn[nH]c2)c1	2.6	5.00	–
COc1cc(COC(=O)c2cn[nH]c2)cc(-c2cccnc2)c1	3.8	5.17	–
CCOC(=O)c1cn[nH]c1	0.4	4.05	ΔTm [7]: 4 °C
COc1ccc(-c2cc(N)[nH]n2)cc1	–	3.77	ΔTm [7]: 3 °C
Nc1cc(-c2ccc3ccn(Cc4ccc(CN5CCCC5)cc4)c3c2)[nH]n1	7	3.31	MIC [3]: 50 µM (≈ 18.6 µg/mL); MIC [4]: 25 µM; MIC [5]: 100 µM; MIC [6]: 12.5 µM; MIC [8]: 6.3 µM
COc1cccc(-c2cc(N)n[nH]2)c1	–	–	ΔTm [7]: -0.5 °C
CN1CCN(Cc2ccc(Cn3ccc4ccc(-c5[nH]nc(N)c5C#N)cc43)cc2)CC1	12	4.14	MIC [3]: 50 µM (≈ 21.3 µg/mL); MIC [4]: 25 µM; MIC [6]: 12.5 µM; MIC [8]: 6.3 µM
COc1cc(COC(=O)c2cn[nH]c2)cc(Cc2cccnc2)c1	3	4.92	–
N#Cc1c(N)n[nH]c1-c1ccc2ccn(Cc3ccc(CN4CCOCC4)cc3)c2c1	12.6	–	MIC [3]: 50 µM (≈ 20.6 µg/mL); MIC [4]: 50 µM; MIC [5]: > 100 µM; MIC [6]: 100 µM; MIC [8]: 50 µM
NC(=O)c1ccccc1Cn1ccc2ccc(-c3cc(N)n[nH]3)cc21	1.4	–	–
OB(O)c1ccc2[nH]ccc2c1	–	–	ΔTm [7]: 1.3 °C
O=C(OCc1ccccc1)c1cn[nH]c1	3.1	4.48	–
COc1cc(COC(=O)c2cn[nH]c2)cc(N2CCCC2)c1	3	5.00	–
CCNC(=O)c1cn[nH]c1	–	–	ΔTm [7]: 0.4 °C
Nc1cc(-c2ccccc2)n[nH]1	–	–	ΔTm [7]: 1.5 °C
COc1cccc(Cn2ccc3ccc(-c4cc(N)n[nH]4)cc32)c1	4.6	4.89	–
Nc1cc(-c2ccc3ccn(Cc4ccccc4)c3c2)[nH]n1	3.4	4.72	Activity [9]: Active
N#Cc1c(N)n[nH]c1-c1ccc2ccn(Cc3ccc(CN4CCCC4)cc3)c2c1	12.9	4.57	MIC [3]: 50 µM (≈ 19.8 µg/mL); MIC [5]: > 100 µM; MIC [6]: 25 µM; MIC [8]: 12.5 µM; Activity [9]: Active
Nc1cc(-c2ccc3ccn(Cc4ccc(CN5CCCCC5)cc4)c3c2)[nH]n1	7.2	–	MIC [3]: 50 µM (≈ 19.3 µg/mL); MIC [4]: 50 µM; MIC [5]: > 100 µM; MIC [6]: 25 µM; MIC [8]: 12.5 µM

SMILES	ΔTm [1] [°C]	pKd [2]	other results
CN1CCCC(Cn2ccc3ccc(-c4[nH]nc(N)c4C#N)cc32)C1 (racemic)	10.9	6.44	Activity [10]: Active
N#Cc1c(N)n[nH]c1-c1ccc2c(Cl)cn(Cc3cccnc3)c2c1	5.8	5.07	–
N#Cc1c(N)n[nH]c1-c1ccc2ccn(Cc3ccnc4ccccc34)c2c1	10.3	–	–
COc1cccc(COC(=O)c2cn[nH]c2)c1	3.5	4.85	–
Nc1cc(-c2ccc3cc[nH]c3c2)[nH]n1	1.1	3.96	ΔTm [7]: 4.8 °C
CCOc1cccc(COC(=O)c2cn[nH]c2)c1	3.1	4.96	–
N#Cc1c(N)n[nH]c1-c1ccc2ccn(Cc3ccncc3)c2c1	11.5	6.92	MIC [3]: 50 µM (≈ 15.7 µg/mL); MIC [4]: 50 µM; MIC [5]: > 100 µM
N#Cc1c(N)n[nH]c1-c1ccc2ccn(Cc3ccccc3)c2c1	10.1	–	Activity [9]: Active
Nc1cc(-c2ccc3ccn(Cc4ccccn4)c3c2)[nH]n1	3.1	4.92	–
N#Cc1c(N)n[nH]c1-c1ccc2ccn(Cc3cccnc3)c2c1	10.5	6.74	–
N#Cc1c(N)n[nH]c1-c1ccc2ccn(Cc3ccccn3)c2c1	8.3	6.30	–
O=C(O)c1ccc2cc[nH]c2c1	–	–	ΔTm [7]: -0.6 °C
N#Cc1cccc(COC(=O)c2cn[nH]c2)c1	2.8	4.52	–
N#Cc1ccccc1Cn1ccc2ccc(-c3cc(N)n[nH]3)cc21	4.4	4.92	–
COC(=O)c1ccc(COC(=O)c2cn[nH]c2)cc1	0.9	–	–
N#Cc1c(N)n[nH]c1-c1ccc2cc[nH]c2c1	4.4	5.30	–
CC(C)N1CCN(Cc2ccc(Cn3ccc4ccc(-c5[nH]nc(N)c5C#N)cc43)cc2)CC1	11.9	–	MIC [3]: 50 µM (≈ 22.7 µg/mL); MIC [4]: 6.3 µM; MIC [5]: 12.5 µM; MIC [6]: 2.3 µM; MIC [8]: 1.6 µM
Cc1ccc(-c2cc(N)[nH]n2)cc1	–	–	ΔTm [7]: 1.4 °C
N#Cc1c(N)n[nH]c1-c1ccc2ccn(Cc3ccc(O)nc3)c2c1	8.3	5.89	–
Cc1c(N)n[nH]c1-c1ccc2ccn(Cc3ccc(CN4CCCC4)cc3)c2c1	6.1	–	–
O=C(OCc1cccc(OCCc2ccccc2)c1)c1cn[nH]c1	3	–	–
N#Cc1c(N)n[nH]c1-c1ccc2ccn(Cc3cccnc3O)c2c1	5.5	5.49	–
OB(O)c1ccc2cc[nH]c2c1	–	3.59	ΔTm [7]: 4 °C
COc1ccc(Cn2ccc3ccc(-c4cc(N)n[nH]4)cc32)cc1	3.4	4.23	–
